Data on eight compounds can be found in ChEMBL document CHEMBL1133503 (J Med Chem, 2000).

Assay [1] in a line: Hypoxic selectivity expressed as the ratio of IC50 values in air and nitrogen. The assay is classed as functional.
Assay [2] in a line: Concentration required to reduce cell survival to 10% of controls using V-79 cells in the clonogenic assay, in anaerobic conditions (hypoxic conditions). Type of assay: functional. Particulars: Cricetulus griseus, V79. The procedure, abridged:
(§1)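 V-79 cells (500 000 per bottle) grown 20 h in MEM with 10% FBS. Hypoxic set gassed 2 h at 37 °C with humidified 95% N2/5% CO2. Drug in ethanol/water or DMF injected through septa. Exposure 3 h under air or hypoxia. Cells trypsinised, counted by trypan blue, 500 plated in triplicate for 6–8 days. Colonies stained with crystal violet, survival relative to solvent control.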

Assay [3] is described as follows: Concentration required to reduce cell survival to 10% of controls using V-79 cells in the clonogenic assay, in aerobic conditions. Type of assay: functional. The following applies: Cricetulus griseus, V79. The procedure, abridged:
as §1

The nature of assay [4]: Concentration of drug required to reduce V-79 cell survival to 50% of controls in a SRB assay. Type of assay: functional, cell-based. Particulars: Cricetulus griseus, V79. The procedure, abridged:
(§2)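 V-79 cells (about 7 × 10³ per 100 μL) preincubated 24 h, then exposed to drug for 3 h under oxic conditions. Washed 5× with HBSS and grown 48 h more. Fixed with TCA and stained with SRB. Bound dye dissolved in 10 mM Tris, spotted on TLC and read by video densitometry. IC50 is the mean of triplicates in one experiment. Ratio is IC50 of sulfide over sulfoxide or sulfone.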

Assay [5] is described as follows: Relative cytotoxicity is expressed as the ratio of the IC50 values of the corresponding sulfide to sulfoxide or to sulfone. The assay is classed as functional, Cricetulus griseus. In short, it runs like this: as §2
Assay [6] is filed under the species Rattus norvegicus. The assay is described as follows: Bioreduction experiment was conducted by incubation of the sulfoxides with rat liver S-9 fractions in anaerobic conditions (N2 2-hydroxypyrimidine). The assay is classed as functional. The procedure, abridged:
(§3)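 Rat liver S-9 fraction incubated with sulfoxide at 37 °C for 30 min with shaking. Aerobic vials were left open to air. Anaerobic vials were purged with N2 for 10 min before the compound was injected. Cofactor was NADPH, benzaldehyde, 2-hydroxypyrimidine or acetaldehyde, or none. Controls were boiled S-9 and S-9 without cofactors. For menadione, S-9 was preincubated aerobically with 1 equiv for 30 min, then benzaldehyde was added. Sulfide or sulfone was measured by HPLC or TLC densitometry.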

For assay [7], the species on record is Rattus norvegicus. As to the kind of experiment: Bioreduction experiment was conducted by incubation of the sulfoxides with rat liver S-9 fractions in anaerobic conditions(N2, without cofactors). Type of assay: functional. In short, it runs like this: as §3
The species entered for assay [8] is Rattus norvegicus. As to the kind of experiment: Bioreduction experiment was conducted by incubation of the sulfoxides with rat liver S-9 fractions in anaerobic conditions(N2, benzaldehyde). The assay is classed as functional. In short, it runs like this:
as §3

Assay [9] is filed under the species Rattus norvegicus. The assay is described as follows: Bioreduction experiment was conducted by incubation of the sulfoxides with rat liver S-9 fractions in anaerobic conditions (N2). Type of assay: functional. In short, it runs like this:
as §3

Assay [10] is filed under the species Rattus norvegicus. As to the kind of experiment: Reduction potential (SCE) determined by differential pulse polarography of the sulfoxides […]. The assay is classed as functional.
For assay [11], the species on record is Rattus norvegicus. As to the kind of experiment: Bioreduction experiment was conducted by incubation of the sulfoxides with rat liver S-9 fractions in aerobic conditions (N2, NADPH). The assay is classed as functional. The procedure, abridged: as §3
For assay [12], the species on record is Rattus norvegicus. As to the kind of experiment: Bioreduction experiment was conducted by incubation of the sulfoxides with rat liver S-9 fractions in aerobic conditions (N2, 2-hydroxypyrimidine). The assay is classed as functional. The procedure, abridged: as §3
The species entered for assay [13] is Rattus norvegicus. As to the kind of experiment: Bioreduction experiment was conducted by incubation of the sulfoxides with rat liver S-9 fractions under anaerobic (N2) in the presence of NADPH. Type of assay: functional. In short, it runs like this: (§4)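 Rat liver S-9 incubated with sulfoxide for 30 min at 37 °C, in open vials (air) or in vials purged with N2 for 10 min before dosing. Cofactor was NADPH, NADH, benzaldehyde, 2-hydroxypyrimidine or acetaldehyde. Controls were boiled S-9 or no cofactor. Menadione arm: 30 min aerobic preincubation with 1 equiv, then benzaldehyde. Stopped with CH2Cl2. Sulfide quantified by TLC densitometry as % of sulfoxide. Three experiments, same S-9 batch.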

Assay [14] is filed under the species Rattus norvegicus. The assay is described as follows: Bioreduction experiment was conducted by incubation of the sulfoxides with rat liver S-9 fractions in aerobic conditions (N2, acetaldehyde). The assay is classed as functional. In short, it runs like this:
as §3

The species named for assay [15] is Rattus norvegicus. As to the kind of experiment: Bioreduction experiment was conducted by incubation of the sulfoxides with rat liver S-9 fractions in anaerobic conditions (N2, without cofactors). Type of assay: functional. Details: concentration or dose not given beside the values. The procedure, abridged:
as §3

The nature of assay [16]: Hypoxia-selective cytotoxicity required to reduce cell survival to 10% of controls using V-79 cells in the clonogenic assay, with N2. The assay is classed as functional. The following applies: Cricetulus griseus, V79. The procedure, abridged:
as §1

For assay [17], the species on record is Rattus norvegicus. The assay is described as follows: Bioreduction experiment was conducted by incubation of the sulfoxides with rat liver S-9 fractions in aerobic conditions (air, benzaldehyde). The assay is classed as functional. In short, it runs like this:
as §3

The species named for assay [18] is Rattus norvegicus. As to the kind of experiment: Bioreduction experiment was conducted by incubation of the sulfoxides with rat liver S-9 fractions under aerobic(air) without cofactors. The assay is classed as functional. In short, it runs like this: as §4
Assay [19] is filed under the species Rattus norvegicus. As to the kind of experiment: Bioreduction experiment was conducted by incubation of the sulfoxides with rat liver S-9 fractions under anaerobic (N2) in the presence of NADH. Type of assay: functional. The procedure, abridged:
as §4

The species entered for assay [20] is Rattus norvegicus. As to the kind of experiment: Bioreduction experiment was conducted by incubation of the sulfoxides with rat liver S-9 fractions under aerobic(air) in the presence of NADPH. Type of assay: functional. The procedure, abridged: as §4
For assay [21], the species on record is Rattus norvegicus. As to the kind of experiment: Bioreduction experiment was conducted by incubation of the sulfoxides with rat liver S-9 fractions under aerobic(air) in the presence of benzaldehyde. Type of assay: functional. In short, it runs like this: as §4
For assay [22], the species on record is Rattus norvegicus. As to the kind of experiment: Bioreduction experiment was conducted by incubation of the sulfoxides with rat liver S-9 fractions under anaerobic (N2) in the presence of menadione. The assay is classed as functional. The procedure, abridged: as §4
The species named for assay [23] is Rattus norvegicus. The assay is described as follows: Bioreduction experiment was conducted by incubation of the sulfoxides with rat liver S-9 fractions in aerobic conditions (air, without cofactors). The assay is classed as functional. In short, it runs like this:
as §3

Assay [24] is filed under the species Rattus norvegicus. The assay is described as follows: Bioreduction experiment was conducted by incubation of the sulfoxides with rat liver S-9 fractions in aerobic conditions (air, NADPH). The assay is classed as functional. In short, it runs like this:
as §3

Assay [25] is filed under the species Rattus norvegicus. As to the kind of experiment: Bioreduction experiment was conducted by incubation of the sulfoxides with rat liver S-9 fractions in aerobic conditions (air, control). The assay is classed as functional. The procedure, abridged: as §3
The species entered for assay [26] is Rattus norvegicus. As to the kind of experiment: Bioreduction experiment was conducted by incubation of the sulfoxides with rat liver S-9 fractions in anaerobic conditions N2). The assay is classed as functional. In short, it runs like this:
as §3

Assay [27] is filed under the species Rattus norvegicus. As to the kind of experiment: Bioreduction experiment was conducted by incubation of the sulfoxides with rat liver S-9 fractions in anaerobic conditions (N2, benzaldehyde). Type of assay: functional. Further details: concentration or dose not given beside the values. In short, it runs like this: as §3
The species named for assay [28] is Rattus norvegicus. The assay is described as follows: Bioreduction experiment was conducted by incubation of the sulfoxides with rat liver S-9 fractions under anaerobic (N2) without cofactors. Type of assay: functional. In short, it runs like this: as §4
The species entered for assay [29] is Rattus norvegicus. As to the kind of experiment: Bioreduction experiment was conducted by incubation of the sulfoxides with rat liver S-9 fractions in aerobic conditions (N2, menadione). Type of assay: functional. The procedure, abridged:
as §3

The species entered for assay [30] is Rattus norvegicus. The assay is described as follows: Bioreduction experiment was conducted by incubation of the sulfoxides with rat liver S-9 fractions under anaerobic (N2) in the presence of acetaldehyde. The assay is classed as functional. In short, it runs like this:
as §4

The species named for assay [31] is Rattus norvegicus. The assay is described as follows: Bioreduction experiment was conducted by incubation of the sulfoxides with rat liver S-9 fractions under aerobic(air) in the presence of were NADH. Type of assay: functional. In short, it runs like this: as §4
The species named for assay [32] is Rattus norvegicus. The assay is described as follows: Bioreduction experiment was conducted by incubation of the sulfoxides with rat liver S-9 fractions under anaerobic (N2) in the presence of 2-hydroxypyrimidine. Type of assay: functional. In short, it runs like this: as §4
For assay [33], the species on record is Rattus norvegicus. The assay is described as follows: Bioreduction experiment was conducted by incubation of the sulfoxides with rat liver S-9 fractions under aerobic(air) with conditions boiled S-9 fractions. The assay is classed as functional. The procedure, abridged: as §4
For assay [34], the species on record is Rattus norvegicus. As to the kind of experiment: Bioreduction experiment was conducted by incubation of the sulfoxides with rat liver S-9 fractions under anaerobic (N2) with conditions boiled S-9 fractions. The assay is classed as functional. In short, it runs like this: as §4
Assay [35] can be described thus: Hypoxia-selective cytotoxicity required to reduce cell survival to 10% of controls using V-79 cells in the clonogenic assay, with air. The assay is classed as functional. Particulars: Cricetulus griseus, V79. In short, it runs like this: as §1

By IC90 is commonly meant the concentration needed for an effect of 90%. Turning to `[O-][S+](c1ccc(NCCCl)cc1)c1ccc(NCCCl)cc1`, in assay [1], the Selectivity came to 0.7. Also, the figures for the IC90 in assay [2] and in assay [3] were 2210 µM and 1580 µM, respectively.
For orientation: IC50 means the concentration that gives 50% inhibition. In assay [4], `Nc1ccc(Sc2ccc(N(CCCl)CCCl)cc2)cc1` showed an IC50 of 2.49 µM. Besides, the Cytotoxicity in assay [5] stood at 1.
The like results for `Cl.ClCCN(CCCl)c1ccc(Sc2ccc(Nc3c4ccccc4nc4ccccc34)cc2)cc1` were, in that order, 1.93 µM and 1.
As to `[O-][s+]1c2ccccc2c2cc(N(CCCl)CCCl)ccc21` (stereo not given), the Bioreduction is reported as 2.02% in assay [6], 0.46% in assay [7], 1.68% in [8] and 0% in assay [9]. For the same compound, the Selectivity in [1] came out at 1.3. Moreover, the figures for the IC90 in [2] and in [3] were 161 µM and 210 µM, respectively. Also, the E in assay [10] was 2.03 -V.
In [4], `Nc1ccc(S(=O)(=O)c2ccc(N(CCCl)CCCl)cc2)cc1` yielded an IC50 of 26.9 µM. Moreover, the Cytotoxicity in [5] turned out to be 0.09.
In the case of `Nc1ccc([S+]([O-])c2ccc(N(CCCl)CCCl)cc2)cc1` (stereo not given), the Bioreduction was determined as 0.37% in [11]; 4.5% in assay [12]; 42.1% in assay [13]; 4.42% in assay [14]; 0% in [15]; 0% in assay [17]. In addition, the Bioreduction is 1.14% in [18]; 9% in assay [19]; 16% in [20]; 1.05% in [21]; 1.6% in assay [22]; 0% in assay [23]. Moreover, the Bioreduction in [24] was 0 nmol/mg; in assay [25], 0%; in assay [26], 0%; in [27] it was 5%; in assay [28] it was 1.75%; in assay [29], 0%. The Bioreduction in [30] worked out at 12.92%; in assay [31] it was 9.75%; in [32] it was 8.5%; in [33] it was 0%; in assay [34], 0%. Also, the IC90 in [16] was 185 µM; in assay [35], 2800 µM. For the same compound, the Selectivity in assay [1] turned out to be 15. In assay [4], this compound registered an IC50 of 30 µM. For the same compound, the Cytotoxicity in assay [5] worked out at 0.08. Moreover, the E in assay [10] was 2.55 -V.
Regarding `Cl.O=S(=O)(c1ccc(Nc2c3ccccc3nc3ccccc23)cc1)c1ccc(N(CCCl)CCCl)cc1`, in assay [4], the IC50 turned out to be 22.2 µM. Moreover, in assay [5], the Cytotoxicity worked out at 0.09.
The like results for `O=[N+]([O-])c1ccc(S(=O)(=O)c2ccc(N(CCCl)CCCl)cc2)cc1` were, in that order, 26.7 µM and 0.08.
